# ChEMBL document CHEMBL1156343, “Bioactive acridone alkaloids from Swinglea glutinosa” (J Nat Prod, 2001)
# Tests used:
# [1] = Selectivity index, ratio of ED50 for human HeLa cells to IC50 for Plasmodium falciparum Nigerian after 24 hrs by [3H]hypoxanthine incorporation assay; format: functional
# Outline: (§1)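 Ratio of HeLa ED50 to P. falciparum Nigerian-strain IC50 at the same exposure time (24 or 72 h). For the parasite, ring-stage cultures synchronized by gelatine flotation and sorbitol were used at 0.5–1% parasitemia and 1% hematocrit in human red cells with 5% AB+ serum. Compounds ran at final 50–0.01 μg/mL. Growth was read by [3H]-hypoxanthine incorporation, and IC50 was read graphically from inhibition curves.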
# Plasmodium falciparum [2] = assay: Antiplasmodial activity after 24 hrs against chloroquine-sensitive Plasmodium falciparum Nigerian by [3H]hypoxanthine uptake; format: functional, organism-based
# Outline: (§2)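 P. falciparum continuously cultured in human O± red cells, 1% hematocrit, RPMI 1640 with 25 mM Hepes, 30 mM NaHCO3, 5% human AB+ serum. Cultures synchronized daily by gelatine flotation and 5% sorbitol lysis. Tested mostly at ring stage, 0.5-1% parasitemia. DMSO stocks diluted serum-free to final 50-0.01 µg/mL (DMSO ≤1%). Three experiments in triplicate. IC50 read graphically from concentration versus percent inhibition curves.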
# Plasmodium falciparum [3] = assay: Antiplasmodial activity against chloroquine-resistant Plasmodium falciparum FcM29 after 72 hrs by [3H]hypoxanthine uptake; format: functional, organism-based; outline: as §2
# Plasmodium falciparum [4] = assay: Antiplasmodial activity after 24 hrs against chloroquine-resistant Plasmodium falciparum FcM29 by [3H]hypoxanthine uptake; format: functional, organism-based; outline: as §2
# [5] = Selectivity index, ratio of ED50 for human HeLa cells to IC50 for Plasmodium falciparum Nigerian after 72 hrs by [3H]hypoxanthine incorporation assay; format: functional; outline: as §1
# [6] = Cytotoxicity against human HeLa cells after 72 hrs by [3H]hypoxanthine incorporation assay; format: cell-based; conditions: read-out: ED50
# Outline: (§3)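 HeLa cells grown in RPMI 1640 with 25 mM Hepes, 30 mM NaHCO3 and 5% fetal calf serum. After trypsinization, cells were seeded at 2×10^4 cells/well. Compounds were taken from 10 mg/mL DMSO stocks and diluted in serum-free medium to final 100–0.02 μg/mL (DMSO ≤1% final). Growth was read by [3H]-hypoxanthine incorporation at 24 and 72 h against untreated wells. Three experiments, each in triplicate.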
# Plasmodium falciparum [7] = assay: Antiplasmodial activity after 72 hrs against chloroquine-sensitive Plasmodium falciparum Nigerian by [3H]hypoxanthine uptake; format: functional, organism-based; outline: as §2
# [8] = Cytotoxicity against human HeLa cells after 24 hrs by [3H]hypoxanthine incorporation assay; format: cell-based; conditions: read-out: ED50; outline: as §3
SMILES,Ratio [1],IC50 (Plasmodium falciparum [2]),IC50 (Plasmodium falciparum [3]),IC50 (Plasmodium falciparum [4]),Ratio [5],CC50 at 72 h [6],IC50 (Plasmodium falciparum [7]),CC50 at 24 h [8]
Cn1c2c(O)cccc2c(=O)c2c(O)cc3c(c21)C=CC(C)(C)O3,7.7,11.1 µM,6.8 µM,10.2 µM,9,78 µM,8.7 µM,85.5 µM
CC(C)=CCc1c(O)cc2c(c1O)c(=O)c1c(CC=C(C)C)ccc(O)c1n2C,9,5.3 µM,7.1 µM,7.9 µM,9.4,52.2 µM,5.6 µM,47.2 µM
CCN(CC)CCCC(C)Nc1ccnc2cc(Cl)ccc12 (centres undefined) [CHLOROQUINE PHOSPHATE],,,,,,> 100 µM,,> 100 µM
COc1c(O)cc(O)c2c(=O)c3cccc(O)c3n(C)c12 [CITRUSININE-II],0.5,33 µM,20.5 µM,27.1 µM,1.8,35.1 µM,20.1 µM,16.8 µM
COc1c(O)c(CC=C(C)C)c(O)c2c(=O)c3cccc(O)c3n(C)c12 [GLYCOCITRINE-IV],0.3,2.5 µM,2.3 µM,2 µM,2.1,5.3 µM,2.5 µM,0.71 µM
